MDM2 E3 inh – inhibitors of human Mdm2 E3 ubiquitin ligase. cell-based MDM2 ubiquitination luciferase reporter, 2 h; 0 = plate control, 100 = twice control, blank-subtracted. signal enhancement, % at 5 µM. 0.11% of 210,000 active. AID 1230;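 active = signal enhancement of 30% or more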;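 note: luminescence tracks abundance of the self-degrading MDM2-luciferase fusion protein; higher signal means inhibition of MDM2 E3 ligase activity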
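Material: Stable MDM2–luciferase fusion reporter cells | Amount: 2000 cells seeded into each well | Dosing: One concentration, 5 µM, with 0.2% DMSO | Incubation: 4 h cell settling then 2 h compound exposure, 37 °C | Measured by: Luciferase luminescence | Read-out basis: % enhancement relative to plate controls after blank subtraction | Benchmarks: Control and blank well means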
STAT1 act – activators of IFN-gamma induced STAT1 signaling; NIH 3T3 STAT1-luciferase reporter, luminescence; 100% = IFN-gamma alone, no compound; activation (% of control), % at 5.5 µM; 2.6% of 200,000 active; AID 932;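 active = activation above the screen-wide mean activation plus 3 SD, cut at about 130% in these data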
PERK inh – inhibitors of human PERK kinase; inhibition, % at 5.6 µM; CHO PERK-DD fusion, SEAP luminescence translation reporter; 0.17% of 220,000 active;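 active = inhibition above the mean inhibition of all tested compounds plus 3 SD, set separately per screening campaign, cut at about 2.9% in these data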;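 note: PERK kinase domain activated by AP20187 dimerizer at 100 nM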
Target sequence (Q9NZJ5 whole entry, looked up, the tested form may be a part): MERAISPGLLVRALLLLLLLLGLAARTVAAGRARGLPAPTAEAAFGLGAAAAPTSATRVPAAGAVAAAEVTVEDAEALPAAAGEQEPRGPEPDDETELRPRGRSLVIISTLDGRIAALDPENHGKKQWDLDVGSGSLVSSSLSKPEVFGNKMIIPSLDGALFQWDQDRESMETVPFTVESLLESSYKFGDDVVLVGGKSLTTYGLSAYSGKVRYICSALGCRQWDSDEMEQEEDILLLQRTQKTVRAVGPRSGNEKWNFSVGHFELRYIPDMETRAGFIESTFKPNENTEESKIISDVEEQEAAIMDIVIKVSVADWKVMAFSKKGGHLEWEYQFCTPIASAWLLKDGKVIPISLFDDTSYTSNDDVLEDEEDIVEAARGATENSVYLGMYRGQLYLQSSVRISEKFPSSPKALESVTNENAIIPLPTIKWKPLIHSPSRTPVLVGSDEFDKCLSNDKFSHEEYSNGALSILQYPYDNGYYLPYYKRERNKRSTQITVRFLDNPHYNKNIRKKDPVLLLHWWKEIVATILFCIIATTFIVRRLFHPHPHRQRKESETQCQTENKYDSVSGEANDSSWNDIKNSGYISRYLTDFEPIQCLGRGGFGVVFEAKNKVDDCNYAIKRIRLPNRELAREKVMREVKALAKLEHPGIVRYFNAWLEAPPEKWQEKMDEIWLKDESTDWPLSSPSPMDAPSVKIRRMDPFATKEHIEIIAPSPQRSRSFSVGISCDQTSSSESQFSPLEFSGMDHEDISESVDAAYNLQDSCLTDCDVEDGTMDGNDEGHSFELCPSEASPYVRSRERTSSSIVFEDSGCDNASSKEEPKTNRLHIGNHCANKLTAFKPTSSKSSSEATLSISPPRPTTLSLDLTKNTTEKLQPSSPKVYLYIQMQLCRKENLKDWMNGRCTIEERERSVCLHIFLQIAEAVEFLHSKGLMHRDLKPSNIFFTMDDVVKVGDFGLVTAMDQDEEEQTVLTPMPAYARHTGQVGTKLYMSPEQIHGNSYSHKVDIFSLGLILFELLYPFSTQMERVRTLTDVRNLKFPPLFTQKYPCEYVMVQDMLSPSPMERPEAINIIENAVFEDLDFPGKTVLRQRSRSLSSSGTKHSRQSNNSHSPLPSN
APP 5'UTR act – activates APP 5'UTR luciferase reporter | SH-SY5Y APP 5'UTR luciferase reporter, luminescence; zero percent = DMSO vehicle wells | activation, % at 2 µM | 1% of 190,000 active | AID 1276;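 active = activation above a set limit, based on mean plus 3 SD of controls, cut at about 140% in these data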
AHR activator – activates the human aryl hydrocarbon receptor. AHR-responsive luciferase reporter cells, luminescence. activation, % at 5 µM. AID 2796. 2.5% of 320,000 active; in the data active = activation above about 47%
NF-kB expr up – NF-kB expression increase, human neuronal cells | NF-kB reporter expression; stronger effect = higher value | fold change at 12.5 µM | 1.6% of 190,000 active | AID 1239; in the data active = fold change above about 3.3
Numbers stand for hits; i = inactive; nt = not tested or not shown. A selection: hits, their analogues and other compounds. The true share with any hit is near 4.5%.

SMILES	MDM2 E3 inh	STAT1 act	PERK inh	APP 5'UTR act	AHR activator	NF-kB expr up
C/C(=N\NC(=O)CNC(=O)c1ccc(F)cc1)c1ccco1	nt	nt	nt	nt	i	nt
COc1ccc(NC(=O)N2CCc3ccccc32)cc1	i	i	i	176.3	i	10.5
CCn1cnc2cc(NCc3nc4ccccc4n3Cc3ccccc3)ccc21	nt	148	i	168	73	i
CS(=O)(=O)c1ccc2nc(NC(=O)c3cccs3)sc2c1	i	i	i	i	i	i
S=C(Nc1cccc(Br)c1)c1ccccc1	i	i	i	i	79	i
CCOC(=O)c1c(C)[nH]c(C(=O)N/N=C/c2cccc(OC)c2)c1C	i	i	i	i	i	i
COc1ccc(-c2noc(CCc3ccccc3)n2)cc1	i	133.6	i	i	i	i
CC(C)C(=O)Nc1nc2cc3c(cc2s1)OCO3	i	i	i	i	65.7	i
Cc1ccc2c(c1)-c1ncc(C(=O)c3cc(Br)ccc3O)cc1CO2	i	i	i	i	i	i
O=C1C2=C(Nc3ccccc3SC2c2ccco2)c2ccccc21 (stereo not drawn)	i	i	i	i	70	i
C/C(=N\NC(=O)c1ccco1)c1cccc2ccccc12	nt	nt	nt	nt	i	nt
O=c1c2ccccc2nnn1CSc1nc2ccccc2[nH]1	i	135	i	i	i	i
CC1=NN=C(c2ccccc2)C(c2c[nH]c3ccccc23)N1O (stereo not drawn)	i	i	i	i	68.1	i
CCNC(=O)CSc1nnc(-c2cc(-c3ccc(Cl)cc3)nc3ccccc23)o1	i	i	i	i	50	i
COc1ccc(NC(=O)c2cc(=O)[nH]c(=O)[nH]2)cc1S(=O)(=O)Nc1ccccc1Cl	i	i	i	i	i	i
CN(C)c1ccc(CC(=O)c2nc3ccccc3s2)cc1	i	134	i	i	i	i
Cc1cccc(/C=C/c2onc(C)c2[N+](=O)[O-])n1	nt	nt	nt	nt	i	nt
CCOC(=O)c1cc(C)n(CCc2ccccc2)c1C	i	i	i	i	i	i
Cc1cccc(-c2ocnc2C(=O)Nc2ccccc2NC(=O)c2ccccn2)c1	nt	nt	nt	nt	56	nt
COc1ccc(-n2nnnc2SCC(=O)c2ccc3c(c2)OCCO3)c(OC)c1	i	i	4.0	i	i	i
CCCCNC(=O)c1cc2c(C)cc(C)cc2[nH]1	i	nt	i	nt	55.3	nt
Cc1nnc(SCc2cnc(-c3ccc(C(C)C)cc3)s2)n1C	i	i	i	152	i	5.7
CCC1CN(C(=O)N2CCC(C(=O)Nc3ccccc3OC)CC2)c2ccccc2O1 (stereo not drawn)	nt	nt	nt	nt	i	nt
Cc1ccc(N(Cc2ccccc2)C(=O)c2cc(S(=O)(=O)N3CCOCC3)ccc2C)cc1	nt	nt	nt	nt	i	nt
COc1cccc(/C=N/NC(=O)c2[nH]c(C)c(C(=O)N/N=C/c3cccc(OC)c3)c2C)c1	36	i	i	i	i	i
SMILES	MDM2 E3 inh	STAT1 act	PERK inh	APP 5'UTR act	AHR activator	NF-kB expr up
c1ccc2c(c1)-c1cccc3c1c-2cc1ccccc13	nt	nt	nt	nt	102	nt
Cc1cc(C(=O)O)ccc1-n1c(C)cc(C=C2C(=O)c3ccccc3C2=O)c1C	i	i	i	i	i	i
Cc1cc(C(=O)NNC(=O)c2ccccc2F)c2ccccc2n1	nt	nt	nt	nt	i	nt
COc1ccc(C(O)(c2ccccc2OC)C(CN2CCOCC2)c2ccccc2)cc1 (stereo not drawn)	i	i	i	i	i	i
COc1ccc(-c2nnc(SCC(=O)Nc3c(Cl)cc(Cl)cc3C(=O)O)o2)cc1	nt	nt	nt	nt	i	nt
COc1ccc(NC(=O)c2oc3ccccc3c2NC(=O)COc2ccccc2OC)c(OC)c1	i	i	i	i	i	i
CCOc1ccc(C(=O)COC(=O)Cn2cnc3c2c(=O)n(C)c(=O)n3C)cc1	nt	nt	nt	nt	i	nt
Cc1ccc(-c2cc(C(=O)Nc3ccccn3)c3ccccc3n2)o1	i	i	i	i	i	i
CC(C)C(=O)N1CCN(c2ccccc2NC(=O)c2ccc(C#N)cc2F)CC1	i	i	i	i	i	i
Cc1ccccc1/C=N\NC(=O)c1ccccc1-n1cccc1	i	i	i	i	67.9	i
COC(=O)c1ccc(COc2ccc(CNCc3ccc(Cl)cc3)cc2)cc1	nt	nt	nt	nt	i	nt
COc1ccc(N2CCN(C(=O)CSc3nc4[nH]ncc4c(=O)n3-c3ccc(Br)cc3)CC2)cc1	i	i	i	i	i	3.31
COc1ccc2oc(=O)c(C(=O)Nc3cccc(C)c3)cc2c1	i	138.5	i	i	i	i
O=C(O)c1ccccc1C(=O)Nc1cccc([N+](=O)[O-])c1	i	nt	i	nt	i	nt
c1cncc(-c2nc(NCc3ccc4c(c3)OCO4)c3ccccc3n2)c1	i	nt	i	nt	64	nt
CCOc1ccc(CCNC(=O)COC(=O)c2cccc(S(=O)(=O)N3CCCC3)c2)cc1OCC	nt	nt	nt	nt	i	nt
CC(C)c1nnc(NC(=O)c2cccc(NC(=O)C(F)(F)F)c2)s1	i	138.3	i	i	i	i
Cc1ccc2[nH]c3nc(N/N=C/c4cccc(O)c4)nnc3c2c1	nt	nt	nt	nt	i	nt
COc1ccccc1OCC(=O)NNC(=O)Nc1ccccc1	nt	nt	nt	nt	i	nt
CNC(=O)c1csc(-c2ccncc2)n1	i	i	i	i	i	i
CC1CCN(C(=O)CSc2nnc3c(n2)[nH]c2ccc(F)cc23)CC1	nt	nt	nt	nt	i	nt
Cc1nc(CSc2nsc(/C=C/N(C)C)c2C#N)cs1	31	i	i	i	nt	i
CCOC(=O)Cn1cncc1-c1ccc([N+](=O)[O-])cc1	i	130	i	i	i	i
O=[N+]([O-])c1ccc(-c2cn3ccccc3n2)cc1	nt	nt	nt	nt	i	nt
Oc1cccc(C=Nc2cccc3ccccc23)c1O	nt	nt	nt	nt	51	nt
SMILES	MDM2 E3 inh	STAT1 act	PERK inh	APP 5'UTR act	AHR activator	NF-kB expr up
CC1(C)Cc2nc(Cl)c(C(N)=O)cc2CO1	i	nt	i	nt	i	nt
Cc1[nH]n(-c2cccc(Cl)c2)c(=O)c1-c1ccccc1	i	i	i	i	i	i
CCCCN(C)CCNC(=O)c1cn(C)c(=O)c2c1c1ccccc1n2C	nt	nt	nt	nt	i	nt
CCCCc1ccc(NC(=O)C2CCCO2)cc1 (stereo not drawn)	i	130.4	i	i	i	i
CC1CCCN(S(=O)(=O)CCNC(=O)c2ccccc2)C1 (stereo not drawn)	nt	nt	nt	nt	i	nt
O=C1NC[C@@H](c2ccccc2)OC(=O)[C@H](Cc2ccc(F)cc2)C/C=C\C[C@@H]1CC(=O)N(CCO)Cc1ccccc1	nt	nt	nt	nt	i	nt
O=C(Nc1ccc2c(c1)OCCO2)c1c(F)cccc1F	i	i	i	i	i	4
COc1cc(/C=C(\C#N)c2nc3c(s2)CCCC3)ccc1O	i	i	i	i	i	i
Nc1nnc(Cc2cccc(Br)c2)s1	i	nt	i	nt	i	nt
Cc1cc(-c2ccccc2)n2ncc(-c3ccccc3)c2n1	i	143	i	166	57	i
O=C(Oc1ccc(-c2nccc(-c3ccccn3)n2)cc1)c1cccc(C(F)(F)F)c1	i	i	i	i	i	3.42
Cc1ccc2c(c1)Oc1ccc(NC(=O)CCl)cc1C(=O)N2	i	i	i	i	i	i
O=C1CN(C(=O)CSc2nc(-c3ccccc3)cs2)c2ccccc2N1	i	i	i	i	58	i
CCc1onc(C)c1C(=O)Nc1ccc2c(c1)OCO2	i	i	i	i	58.1	i
